An excerpt weighted towards active compounds, which were near 6.8% of everything screened.
HSF1 inhib – HSF1 inhibitors in luciferase reporter cells, primary screen, cell-based, NIH3T3, luminescence | NIH3T3-HGL HSE-luciferase, MG132-induced, luminescence 8 h; stronger effect = lower value | 300,000 tested, 0.77% active | activity change, negative = inhibition, % at 7.5 µM (by protocol) | AID 2098, 2009;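 active means more than half of replicate wells show activity change below -50%, luminescence cut by over half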;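 further: luciferase reports HSF-1 transcriptional activity via heat shock element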
ALR H2O2 inh – inhibitors of human ALR sulfhydryl oxidase, primary screen, biochemical, H2O2 detection, HRP-luminol luminescence, single point; 290,000 tested, 3.8% active; inhibition, % (no concentration beside the values); FAD-linked sulfhydryl oxidase ALR (Homo sapiens), P55789; purified ALR, DTT oxidation;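 active means mean replicate inhibition above about 79%, with every replicate also reaching it, limit read from the data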
Target sequence (P55789 whole entry, looked up): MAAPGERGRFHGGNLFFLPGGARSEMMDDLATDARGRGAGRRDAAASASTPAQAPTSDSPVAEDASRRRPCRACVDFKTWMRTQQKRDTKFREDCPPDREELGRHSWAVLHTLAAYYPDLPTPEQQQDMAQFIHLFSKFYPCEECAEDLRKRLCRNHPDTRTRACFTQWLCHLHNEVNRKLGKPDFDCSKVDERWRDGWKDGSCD
AI-2 QS modul – Vibrio harveyi AI-2 quorum sensing modulators, primary screen, JMH597 strain, luminescence/OD600 ratio; Vibrio harveyi JMH597 AI-2 luminescence/OD600 ratio, 9 h; stronger effect = lower value; strain lacks LuxN and CqsS sensors; 0 = neutral-control median; activity change, % at 7.5 µM; 300,000 tested, 0.4% active; in the data active means activity change below about -75%, passing the limit was not always enough;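 further: luminescence divided by OD600 gain over 9 h not by final OD600 alone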
HSF-1 act – HSF-1 activators, primary screen, NIH3T3-HGL cells, MG132 stress, luminescence, single point. NIH3T3-HGL HSF-1 luciferase reporter, 8 h; 100% = twice DMSO control signal. activation, % at 9 µM. 300,000 tested, 1.7% active;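 active means mean replicate activation of at least 50% with a set share of replicates each reaching 50%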
PHOSPHO1 block – PubChem AID 1565; recombinant PHOSPHO1, absorbance phosphatase assay; inhibition, % at 13.3 µM; 290,000 tested, 1.1% active; in the data active means inhibition above about 60%
Target sequence (Q8TCT1 whole entry, looked up): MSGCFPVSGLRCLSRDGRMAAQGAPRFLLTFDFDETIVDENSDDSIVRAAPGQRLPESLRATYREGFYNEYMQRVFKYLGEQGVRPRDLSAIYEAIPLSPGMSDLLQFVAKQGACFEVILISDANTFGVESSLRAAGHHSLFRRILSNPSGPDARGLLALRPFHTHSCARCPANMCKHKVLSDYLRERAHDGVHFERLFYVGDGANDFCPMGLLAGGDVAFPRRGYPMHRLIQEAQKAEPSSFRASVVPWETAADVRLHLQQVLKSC
HCV core dimer – inhibitors of HCV core protein dimerization, primary screen, biochemical, TR-FRET, high-throughput; TR-FRET GST/Flag-core106 dimerization, 1536-well; inhibition, % at 5 µM; 300,000 tested, 0.33% active;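 active means inhibition above the mean of all tested compounds plus 3 SD, set per screening campaign, cut at about 45% in these data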
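Assay system: tagged HCV core106 pair (GST and Flag); medium: KF-containing HEPES buffer, pH 7.45, DTT, CHAPS, BSA; also added: Eu donor and XL665 acceptor anti-tag antibodies; dosing: 5 µM single dose; timing: compound-protein-antibody incubation 4 h at 22.5 °C; signal: TR-FRET 671 and 617 nm emission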
Of the large screens only hits and unclear results are named; the others gave an inactive call.

CC(=O)OC1CC(C)N(C(=O)c2ccccc2)c2ccc(C)cc21 (stereo not given)	none
Cc1ccc2oc(C(=O)N3CCC(O)(c4cccc(C(F)(F)F)c4)CC3)c(C)c2c1	HSF-1 act 75.4
C[n+]1nc(Nc2cccc(F)c2)sc1-c1ccc(C(=O)O)cc1	none (no result: HSF1 inhib, ALR H2O2 inh, AI-2 QS modul, HSF-1 act, HCV core dimer)
O=C(CN1C(=O)CSC1=O)N1CCCCC1	none
Cc1cccc(NC(=O)c2cccc(S(=O)(=O)Nc3ccccc3C(=O)O)c2)c1	none
COc1ccc(OC)c(C(=O)CN2CCN(S(=O)(=O)c3ccc(Br)cc3)CC2)c1	none
CCCOC(=O)c1c(-c2ccccc2)nc(CC)c(C(=O)SCC)c1CCC	none (no result: HSF1 inhib, AI-2 QS modul, HSF-1 act, PHOSPHO1 block)
COCCn1c(C)cc(C(=O)CSc2nnc(-c3cccnc3)n2-c2ccccc2F)c1C	PHOSPHO1 block 90
CCS(=O)(=O)N1CCN(c2ccccc2)CC1	none
CC(NC(=O)/C=C/c1ccco1)c1nc2ccccc2n1Cc1ccccc1F (stereo not given)	HSF-1 act 64.8
CN(C)c1ccc(CNS(=O)(=O)c2ccc3c(c2)NC(=O)CS3)cc1	ALR H2O2 inh 99.0
CCN1CC(CN(C)Cc2nc(-c3ccc(OC)c4ccccc34)oc2C)CC1=O (stereo not given)	none
COc1ccc(C2=Nn3c([n+](C)c4ccccc43)SC2)cc1	none
Oc1cc2c(c(Cl)c1O)CCNCC2c1ccccc1 (stereo not given)	ALR H2O2 inh 99 (no result: PHOSPHO1 block)
Cc1ccccc1-c1n[nH]c(=S)o1	PHOSPHO1 block 96
CN1CCN(NC(=O)c2cc(S(=O)(=O)Nc3ccc(Cl)cc3)ccc2Cl)CC1	none
Cc1ccc([N+](=O)[O-])cc1NC(=O)C(C)NS(=O)(=O)c1ccc(F)cc1 (stereo not given)	none
CCn1c(NCc2cc(OC)ccc2OC)nc2ccccc21	none
CCCNC(=O)CS(=O)Cc1nc(-c2ccccc2C)oc1C (stereo not given)	ALR H2O2 inh 99.3
CC(=O)Nc1ccc(/C=N/Nc2nc3ccccc3s2)cc1	HSF-1 act 68 (no result: ALR H2O2 inh, HCV core dimer)
O=C(CSc1ccc2ccccc2n1)NCCCN1CCCC1=O	none (no result: HSF1 inhib, AI-2 QS modul, HSF-1 act, PHOSPHO1 block, HCV core dimer)
O=C(NCCC1CCCCN1S(=O)(=O)c1ccc(F)cc1)C(=O)Nc1ccccc1F (stereo not given)	HSF1 inhib -67 (no result: PHOSPHO1 block)
CC1CCC2(CC1)SCC(=O)N2c1ccc(F)cc1 (stereo not given)	ALR H2O2 inh 99
Nc1ccccc1Nc1c(F)c(F)nc(F)c1Cl	ALR H2O2 inh 98
CC1CCN(S(=O)(=O)N2CCC(C(=O)NCCc3ccccc3)CC2)CC1	none
Cc1cccc(N2CCN(C(=O)CCCn3c(=O)[nH]c4ccsc4c3=O)CC2C)c1 (stereo not given)	ALR H2O2 inh 98
Cc1cc(N)nc2nc(C(F)(F)F)nn12	none
C/C(=N\NC(=O)COc1ccccc1)c1ccc(O)cc1	ALR H2O2 inh 100
Cc1ccc(O)c(Nc2c3ccccc3nc3ccccc23)c1	ALR H2O2 inh 99
COc1ccc(/C=N/Nc2c(Cl)cc(Cl)cc2Cl)cc1CN1CCOCC1	none
O=C1NC(=S)S/C1=C/c1ccc(OC(=O)c2ccco2)cc1	HSF-1 act 55
COc1ccc(NC(=O)CSc2nc3[nH]c(=O)cc(O)c3s2)cc1OC	ALR H2O2 inh 99.0 (no result: HSF1 inhib, AI-2 QS modul, HSF-1 act, PHOSPHO1 block, HCV core dimer)
C=C(C)C(=O)OC1(C(F)(F)F)Oc2cc(C)ccc2NC1=O (stereo not given)	ALR H2O2 inh 98
FC(F)(F)c1ccc(C2NCCc3sccc32)cc1 (stereo not given)	none
CC(=O)CCSc1ncnc2sc(-c3ccccc3)cc12	none
CN1CCN(c2ccc(NC(=O)N3CCc4ccccc43)cc2)CC1	HSF1 inhib -85 (no result: PHOSPHO1 block)
C/C(CC(=O)Nc1ccc(N(C)C)cc1)=N\NC(=O)c1cnccn1	ALR H2O2 inh 99
Cc1ccc2[nH]c3c(c2c1)CCc1cn[nH]c1-3	ALR H2O2 inh 99
C=CCNC(=O)c1onc(CSc2ccccn2)c1C(=O)NCC=C	none
O=C1c2ccncc2C(=O)N1Cc1cccc(Cl)c1	none (no result: ALR H2O2 inh)
CS(=O)(=O)c1ccccc1C(=O)N(CCC1=CCCCC1)c1c(N)n(Cc2ccccc2)c(=O)[nH]c1=O	none (no result: ALR H2O2 inh, PHOSPHO1 block)
CC(C)NC(=O)CSc1nnc2sc3ccccc3n12	none (no result: ALR H2O2 inh)
Cn1c(C(=O)Nc2ccc3c(c2)OCO3)cc2sccc21	HSF-1 act 66
CCOC(=O)c1ccc2c(c1)[nH]c(=S)n2CC	ALR H2O2 inh 83
COc1ccc2c(c1)[N+](C)(C)C(C)(C)C=C2C	none
CCc1c(C)[nH]n(-c2nc(-c3ccccc3)cs2)c1=O	ALR H2O2 inh 97
COC(=O)c1ccc2c(=O)[nH]c(CN3c4ccccc4CC3C)nc2c1 (stereo not given)	none
O=C(NC(=S)N1CCCC1)c1cccc([N+](=O)[O-])c1	none
O=C(NNC(=O)c1cccc([N+](=O)[O-])c1)c1ccncc1	none
COc1cccc(NC(=O)C2CCOC2=O)c1 (stereo not given)	none (no result: PHOSPHO1 block)
CCn1cc(C(=O)NCc2ccco2)c(=O)c2cc(F)c(N3CCN(C(=O)c4ccco4)CC3)cc21	HCV core dimer 56
CN(C)c1ccc(/C=N/NC(=O)CNC(=O)c2ccncc2)cc1	ALR H2O2 inh 98
O=C(c1ccc(Cl)cc1)C1CCN(CC(=O)N2CCCCC2)CC1	none
Cc1ccn2c(NC(C)(C)C)c(-c3cccs3)nc2c1	ALR H2O2 inh 99
CCOC(=O)c1c(C)[nH]c(C)c1C(=O)COc1ncnc2cc([N+](=O)[O-])ccc12	HSF-1 act 66
Cc1oc(-c2cc3c(cc2Cl)OCO3)nc1CN1CCCC1c1ccc(F)cc1 (stereo not given)	HSF1 inhib -51.6
O=C(c1cc2c(s1)-c1ccccc1OC2)N1CCN(c2ccccc2)CC1	HSF1 inhib -63.6
Cc1c(CC(=O)O)c(=O)oc2cc(OCc3ccc(Cl)cc3)ccc12	none
O=C(N=Nc1c(O)[nH]c2ccccc12)c1cccs1	HSF-1 act 76
COc1cc(-c2nn3c(COc4ccccc4)nnc3s2)cc(OC)c1OC	PHOSPHO1 block 74
Cc1ccc(-c2nc3n(n2)Cc2ccccc2-3)cc1	none (no result: ALR H2O2 inh)
COC(=O)c1cn(NC(=O)CC2CCCCC2)c(=O)c2ccccc12	none
Cc1ccc(S(=O)(=O)NC(C)C(c2cccs2)N2CCN(c3ccccc3)CC2)cc1 (stereo not given)	none (no result: ALR H2O2 inh)
Cn1c(CCN2CCCCC2)nc2cc(NC(=O)Nc3ccccc3)ccc21	HSF-1 act 58
COc1c(C)cc(S(=O)(=O)NCc2ccccn2)c(C)c1C	none

Screens deposited in PubChem BioAssay by several laboratories.
